Data set [1] has as its system Mus musculus. Nature of the data set: Antidepressant activity in Albino mouse assessed as duration of immobility at 10 mg/kg, ip by forced-swimming test relative to control. It counts as functional. To be noted: route intraperitoneal. Summed up:
(§1)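 Porsolt forced-swim test in albino mice. Drug given ip at 0.5 ml/20 g body weight, 1 h before testing. Controls received 1% aqueous Tween 80. Each mouse was placed singly in a water-filled Plexiglas cylinder for 6 min. Immobility (floating upright with only slight movements to stay afloat) was timed over the last 4 min.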

Data set [2] relates to Mus musculus. The experiment in a line: Neurotoxicity in Albino mouse at 100 mg/kg, ip after 30 mins by RotaRod test. It counts as toxicity, organism-based. Set-up: dose 100 mg/kg, route intraperitoneal. To be noted: in vivo, 0.5 h. Summed up:
(§2)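 Phase I protocol of the NINCDS antiepileptic drug development programme in albino mice, covering MES, subcutaneous pentylenetetrazole (metrazol) and rotarod neurotoxicity. Doses were 30, 100 and 300 mg/kg, read at 1/2 h and 4 h. One animal per dose and time point, scored as 0/1 (no activity) or 1/1 (noticeable activity).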
For orientation: The rotarod test checks motor coordination on a turning rod.

Data set [3] deals with Mus musculus. Nature of the data set: Anticonvulsant activity against metrazole-induced seizures in Albino mouse at 300 mg/kg, ip after 30 mins by scMet assay. It counts as functional, organism-based. Set-up: dose 300 mg/kg. Summed up:
as §2

Data set [4] deals with Mus musculus. The experiment in a line: Anticonvulsant activity against metrazole-induced seizures in Albino mouse at 100 mg/kg, ip after 4 hrs by scMet assay. It counts as functional, organism-based. Set-up: dose 100 mg/kg. Summed up: as §2
Data set [5] relates to Mus musculus. The experiment in a line: Antidepressant activity in Albino mouse assessed as duration of immobility at 10 mg/kg, ip by forced-swimming test. In kind it is functional. Conditions: route intraperitoneal. Summed up:
as §1

In data set [6] the test system is Mus musculus. The experiment in a line: Anticonvulsant activity against metrazole-induced seizures in Albino mouse at 30 mg/kg, ip after 30 mins by scMet assay. It counts as functional, organism-based. On the set-up: dose 30 mg/kg. Summed up:
as §2

The test system of data set [7] is Mus musculus. Nature of the data set: Neurotoxicity in Albino mouse at 100 mg/kg, ip after 4 hrs by RotaRod test. In kind it is toxicity, organism-based. On the set-up: dose 100 mg/kg, route intraperitoneal. Conditions: in vivo. Summed up: as §2
Data set [8] concerns Mus musculus. Nature of the data set: Anticonvulsant activity in Albino mouse at 300 mg/kg, ip after 4 hrs by MES test. It counts as functional, organism-based. On the set-up: dose 300 mg/kg. Summed up:
as §2

Data set [9] concerns Mus musculus. Nature of the data set: Anticonvulsant activity in Albino mouse by MES test at 300 mg/kg, ip after 30 mins. It counts as functional, organism-based. Set-up: dose 300 mg/kg. Summed up: as §2
The test system of data set [10] is Mus musculus. The experiment in a line: Anticonvulsant activity against metrazole-induced seizures in Albino mouse at 100 mg/kg, ip after 30 mins by scMet assay. In kind it is functional, organism-based. On the set-up: dose 100 mg/kg. Summed up: as §2
Data set [11] deals with Mus musculus. The experiment in a line: Anticonvulsant activity in Albino mouse at 30 mg/kg, ip after 4 hrs by MES test. Set-up: dose 30 mg/kg. In kind it is functional, organism-based. Summed up:
as §2

The test system of data set [12] is Mus musculus. Nature of the data set: Neurotoxicity in Albino mouse at 30 mg/kg, ip after 30 mins by RotaRod test. Conditions: in vivo, 0.5 h. Set-up: dose 30 mg/kg, route intraperitoneal. It counts as toxicity, organism-based. Summed up:
as §2

For data set [13], the system named is Mus musculus. The experiment in a line: Anticonvulsant activity in Albino mouse by MES test at 30mg/kg, ip after 30 mins. In kind it is functional, organism-based. Summed up:
as §2

Data set [14] deals with Mus musculus. Nature of the data set: Anticonvulsant activity against metrazole-induced seizures in Albino mouse at 30 mg/kg, ip after 4 hrs by scMet. In kind it is functional, organism-based. Set-up: dose 30 mg/kg. Summed up:
as §2

Data set [15] has as its system Mus musculus. Nature of the data set: Anticonvulsant activity in Albino mouse by MES test at 100 mg/kg, ip after 30 mins. In kind it is functional, organism-based. On the set-up: dose 100 mg/kg. Summed up:
as §2

The subject of data set [16] is Mus musculus. Nature of the data set: Neurotoxicity in Albino mouse at 300 mg/kg, ip after 4 hrs by RotaRod test. In kind it is toxicity, organism-based. On the set-up: dose 300 mg/kg, route intraperitoneal. To be noted: in vivo. Summed up: as §2
For data set [17], the system named is Mus musculus. Nature of the data set: Neurotoxicity in Albino mouse at 30 mg/kg, ip after 4 hrs by RotaRod test. It counts as toxicity, organism-based. On the set-up: dose 30 mg/kg, route intraperitoneal. To be noted: in vivo. Summed up:
as §2

Data set [18] has as its system Mus musculus. Nature of the data set: Anticonvulsant activity in Albino mouse at 100 mg/kg, ip after 4 hrs by MES test. In kind it is functional, organism-based. On the set-up: dose 100 mg/kg. Summed up: as §2
Data set [19] has as its system Mus musculus. The experiment in a line: Anticonvulsant activity against metrazole-induced seizures in Albino mouse at 300 mg/kg, ip after 4 hrs by scMet assay. In kind it is functional, organism-based. Set-up: dose 300 mg/kg. Summed up: as §2
The subject of data set [20] is Mus musculus. The experiment in a line: Neurotoxicity in Albino mouse at 300 mg/kg, ip after 30 mins by RotaRod test. In kind it is toxicity, organism-based. On the set-up: dose 300 mg/kg, route intraperitoneal. Conditions: in vivo, 0.5 h. Summed up: as §2

Active and inactive are the calls of the source. The rule behind the calls is not given here.

As for `C=CCNC(=S)N1N=C(c2ccco2)CC1c1ccccc1` (configuration not stated), the Activity is listed as -9.52% in the data set on Mus musculus [1]; “Not Active” in the data set with Mus musculus [2]; 190 s in the data set on Mus musculus [5]; “Not Active” with Mus musculus [7]; “Not Active” with Mus musculus [12]; “Not Active” with Mus musculus [16]. In addition, the Activity result with Mus musculus [17] and in the data set on Mus musculus [20] was “Not Active” each time. The result in the data set on Mus musculus [3], in the data set on Mus musculus [4], in the data set on Mus musculus [6], with Mus musculus [8], in the data set with Mus musculus [10] and in the data set on Mus musculus [11] was inactive. Besides, the result in the data set on Mus musculus [13], with Mus musculus [14], in the data set on Mus musculus [18] and in the data set on Mus musculus [19] was inactive. Moreover, the result in the data set on Mus musculus [9] and in the data set on Mus musculus [15] was Active.
Regarding `C=CCNC(=S)N1N=C(c2ccco2)CC1c1ccco1` (configuration not stated), the Activity was -31.42% in the data set on Mus musculus [1]; “Not Active” in the data set on Mus musculus [2]; 144 s in the data set on Mus musculus [5]; “Not Active” with Mus musculus [7]; “Not Active” in the data set with Mus musculus [12]; “Not Active” with Mus musculus [16]. The Activity result with Mus musculus [17] and with Mus musculus [20] was “Not Active” in each case. In addition, the outcome in the data set with Mus musculus [3], in the data set on Mus musculus [6], in the data set on Mus musculus [9], with Mus musculus [10], with Mus musculus [11] and in the data set on Mus musculus [13] was inactive. Also, the result in the data set with Mus musculus [14] and in the data set with Mus musculus [15] was inactive. In addition, the result in the data set on Mus musculus [4], with Mus musculus [8], in the data set on Mus musculus [18] and in the data set on Mus musculus [19] was Active.
On to `c1ccc(C2CC(c3ccco3)=NN2c2ccccc2)cc1` (configuration not stated), for which the Activity is recorded as 1.42% in the data set on Mus musculus [1]; “Not Active” in the data set on Mus musculus [2]; 213 s with Mus musculus [5]; “Not Active” with Mus musculus [7]; “Not Active” in the data set on Mus musculus [12]; “Not Active” in the data set on Mus musculus [16]. The Activity result in the data set with Mus musculus [17] and with Mus musculus [20] was “Not Active” each time. In addition, the outcome with Mus musculus [3], in the data set on Mus musculus [4], in the data set on Mus musculus [6], with Mus musculus [8], with Mus musculus [9] and in the data set on Mus musculus [10] was inactive. Besides, the result in the data set with Mus musculus [11], with Mus musculus [13], in the data set on Mus musculus [14], in the data set with Mus musculus [15] and in the data set with Mus musculus [18] was inactive. Moreover, in the data set on Mus musculus [19], the result was Active.
As for `S=C(Nc1ccccc1)N1N=C(c2ccco2)CC1c1ccccc1` (configuration not stated), the Activity in the data set on Mus musculus [1] was -12.38%; in the data set on Mus musculus [2], “Not Active”; in the data set on Mus musculus [5] it was 184 s; in the data set with Mus musculus [7] it was “Not Active”; in the data set with Mus musculus [12], “Not Active”; with Mus musculus [16] it was “Not Active”. Moreover, the Activity result in the data set with Mus musculus [17] and in the data set with Mus musculus [20] was “Not Active” throughout. In addition, the result with Mus musculus [3], in the data set with Mus musculus [4], in the data set with Mus musculus [6], in the data set on Mus musculus [9], in the data set with Mus musculus [10] and in the data set with Mus musculus [11] was inactive. In addition, the outcome with Mus musculus [13], in the data set with Mus musculus [14], in the data set on Mus musculus [15], in the data set on Mus musculus [18] and in the data set with Mus musculus [19] was inactive. Moreover, the outcome in the data set with Mus musculus [8] was Active.
In the case of `N[C@H]1C[C@@H]1c1ccccc1.O=S(=O)(O)O`, the Activity is -72.85% with Mus musculus [1] and 57 s in the data set on Mus musculus [5].
For `NC(=S)N1N=C(c2ccco2)CC1c1ccccc1` (configuration not stated), the Activity is 3.81% with Mus musculus [1]; “Not Active” with Mus musculus [2]; 202 s in the data set on Mus musculus [5]; “Not Active” in the data set with Mus musculus [7]; “Not Active” in the data set on Mus musculus [12]; “Not Active” with Mus musculus [16]. The Activity result with Mus musculus [17] and with Mus musculus [20] was “Not Active” in each case. The outcome with Mus musculus [3], with Mus musculus [4], in the data set with Mus musculus [6], in the data set on Mus musculus [8], in the data set with Mus musculus [9] and with Mus musculus [10] was inactive. Besides, the outcome in the data set with Mus musculus [11], in the data set with Mus musculus [13], in the data set with Mus musculus [14], in the data set on Mus musculus [15], with Mus musculus [18] and in the data set with Mus musculus [19] was inactive.
As for `CCNC(=S)N1N=C(c2ccco2)CC1c1ccccc1` (configuration not stated), the Activity in the data set on Mus musculus [1] is -33.8%; in the data set on Mus musculus [2], “Not Active”; in the data set on Mus musculus [5] it was 139 s; with Mus musculus [7], “Not Active”; in the data set with Mus musculus [12] it was “Not Active”; in the data set with Mus musculus [16], “Not Active”. The Activity entry in the data set on Mus musculus [17] and with Mus musculus [20] was “Not Active” throughout. Further, in the data set on Mus musculus [3], the result was Active. The outcome with Mus musculus [4], in the data set with Mus musculus [6], with Mus musculus [8], in the data set on Mus musculus [9], with Mus musculus [10] and in the data set with Mus musculus [11] was inactive. In addition, the outcome in the data set with Mus musculus [13], in the data set with Mus musculus [14], in the data set with Mus musculus [15], in the data set on Mus musculus [18] and in the data set with Mus musculus [19] was inactive.
For the compound `CNC(=S)N1N=C(c2ccco2)CC1c1ccccc1` (configuration not stated), the Activity in the data set on Mus musculus [1] was -4.28%; in the data set with Mus musculus [2] it was “Not Active”; in the data set with Mus musculus [5], 201 s; in the data set on Mus musculus [7], “Not Active”; in the data set with Mus musculus [12], “Not Active”; in the data set with Mus musculus [16], “Not Active”. Moreover, the Activity result in the data set with Mus musculus [17] and in the data set with Mus musculus [20] was “Not Active” each time. For the same compound, the result in the data set on Mus musculus [3], with Mus musculus [4], in the data set on Mus musculus [6], in the data set on Mus musculus [8], with Mus musculus [9] and in the data set on Mus musculus [10] was inactive. The outcome with Mus musculus [11], in the data set on Mus musculus [13], in the data set with Mus musculus [14], in the data set with Mus musculus [15], with Mus musculus [18] and with Mus musculus [19] was inactive.

Source of the values: ChEMBL document CHEMBL1143773, “Synthesis and studies on antidepressant and anticonvulsant activities of some 3-(2-furyl)-pyrazoline derivatives” (Eur J Med Chem, 2007).
